{
  "source": "ChEMBL document CHEMBL4007402",
  "about": "(J Med Chem, 2017)",
  "key": {"[1]": {"test": "Growth inhibition of mouse BAF3 cells after 72 hrs by CellTiter-Glo or CCK-8 assay", "format": "cell-based", "procedure,_shortened": "(§1)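 Isogenic murine BaF3 cells transformed with TEL-fused kinases, whose proliferation depends on the fused kinase, were used. Parental BaF3 cells served as the general selectivity counter-screen. The anti-proliferative read-out was reported as GI50.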"}, "[2]": {"biological_target": "Tyrosine-protein kinase ABL1 (Homo sapiens) (UniProt P00519)", "sequence (P00519 whole entry, the tested form may be a part)": "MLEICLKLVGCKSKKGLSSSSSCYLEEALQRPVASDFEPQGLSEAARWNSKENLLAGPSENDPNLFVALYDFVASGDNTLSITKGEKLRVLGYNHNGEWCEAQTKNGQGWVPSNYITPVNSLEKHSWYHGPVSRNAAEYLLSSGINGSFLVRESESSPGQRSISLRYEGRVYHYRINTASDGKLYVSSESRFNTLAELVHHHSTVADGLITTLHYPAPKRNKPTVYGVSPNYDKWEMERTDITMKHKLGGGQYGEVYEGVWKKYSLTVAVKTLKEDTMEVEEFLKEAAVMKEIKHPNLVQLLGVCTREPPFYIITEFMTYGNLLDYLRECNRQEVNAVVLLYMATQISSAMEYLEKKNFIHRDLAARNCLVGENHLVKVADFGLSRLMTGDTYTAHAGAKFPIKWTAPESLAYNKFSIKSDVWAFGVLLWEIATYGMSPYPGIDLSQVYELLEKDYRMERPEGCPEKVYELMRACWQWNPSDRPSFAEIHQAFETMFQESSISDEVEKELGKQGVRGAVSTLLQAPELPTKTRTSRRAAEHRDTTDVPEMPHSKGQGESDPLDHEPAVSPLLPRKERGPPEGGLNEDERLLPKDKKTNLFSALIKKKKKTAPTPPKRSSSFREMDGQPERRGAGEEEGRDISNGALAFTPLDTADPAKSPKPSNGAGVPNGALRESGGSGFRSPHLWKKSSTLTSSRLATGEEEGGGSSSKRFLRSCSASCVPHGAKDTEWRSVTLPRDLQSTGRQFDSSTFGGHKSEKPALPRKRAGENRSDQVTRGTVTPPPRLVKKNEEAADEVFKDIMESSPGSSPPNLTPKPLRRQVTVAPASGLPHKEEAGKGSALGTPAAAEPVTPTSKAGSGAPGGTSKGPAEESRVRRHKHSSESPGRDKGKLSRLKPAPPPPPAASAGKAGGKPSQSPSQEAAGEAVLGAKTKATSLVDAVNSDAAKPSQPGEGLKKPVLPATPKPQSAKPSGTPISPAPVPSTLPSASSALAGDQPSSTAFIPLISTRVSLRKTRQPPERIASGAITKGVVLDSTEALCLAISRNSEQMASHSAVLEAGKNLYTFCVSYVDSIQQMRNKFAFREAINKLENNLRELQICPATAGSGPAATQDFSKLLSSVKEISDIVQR", "test": "Inhibition of recombinant TEL-fused ABL (unknown origin) expressed in mouse BAF3 cells assessed as growth inhibition after 72 hrs by CellTiter-Glo or CCK-8 assay", "format": "cell-based", "procedure,_shortened": "as §1"}, "[3]": {"biological_target": "Tyrosine-protein kinase ABL1 (Homo sapiens) (UniProt P00519)", "test": "Binding affinity to human phosphorylated ABL1 (229 to 512 amino acid residues) expressed in mammalian expression system assessed as percent control number at 1 uM by KINOMEscan assay", "procedure,_shortened": "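KINOMEscan competition binding panel of 468 kinases, with the compound tested at 1 µM. Binding is expressed as percent of control relative to DMSO.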"}, "[4]": {"biological_target": "Epithelial discoidin domain-containing receptor 1 (Homo sapiens, UniProt Q08345)", "sequence (Q08345 whole entry, the tested form may be a part)": "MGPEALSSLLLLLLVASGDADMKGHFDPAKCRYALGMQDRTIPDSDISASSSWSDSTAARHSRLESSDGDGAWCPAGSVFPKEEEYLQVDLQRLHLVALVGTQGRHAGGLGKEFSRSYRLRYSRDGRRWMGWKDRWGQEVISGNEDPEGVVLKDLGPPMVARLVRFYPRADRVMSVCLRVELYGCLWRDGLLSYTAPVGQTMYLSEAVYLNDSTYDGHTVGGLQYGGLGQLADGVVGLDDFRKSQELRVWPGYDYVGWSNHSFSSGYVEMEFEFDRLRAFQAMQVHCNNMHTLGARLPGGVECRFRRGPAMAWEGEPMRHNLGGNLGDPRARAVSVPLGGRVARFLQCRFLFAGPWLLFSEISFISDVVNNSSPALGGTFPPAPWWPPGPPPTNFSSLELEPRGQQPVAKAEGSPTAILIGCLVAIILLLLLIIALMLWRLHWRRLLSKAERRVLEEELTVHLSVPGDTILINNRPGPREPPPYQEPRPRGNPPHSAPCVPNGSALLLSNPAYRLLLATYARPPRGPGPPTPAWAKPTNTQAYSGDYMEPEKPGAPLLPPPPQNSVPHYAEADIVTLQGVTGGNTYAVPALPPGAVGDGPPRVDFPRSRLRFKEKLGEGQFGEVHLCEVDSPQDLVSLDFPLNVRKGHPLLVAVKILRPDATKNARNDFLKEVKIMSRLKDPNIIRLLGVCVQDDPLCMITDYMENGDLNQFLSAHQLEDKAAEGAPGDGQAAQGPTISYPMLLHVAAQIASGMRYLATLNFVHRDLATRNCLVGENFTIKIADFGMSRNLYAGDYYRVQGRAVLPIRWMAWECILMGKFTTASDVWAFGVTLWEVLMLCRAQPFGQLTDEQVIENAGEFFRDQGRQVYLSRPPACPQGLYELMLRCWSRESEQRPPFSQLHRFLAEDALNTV", "test": "Inhibition of human GST-tagged DDR1 catalytic domain expressed in baculovirus expression system by LanthaScreen assay"}, "[5]": {"system": "CWR22R", "test": "Growth inhibition of human 22Rv1 cells after 72 hrs by CellTiter-Glo or CCK-8 assay", "format": "functional", "details": "22Rv1, 72 h"}, "[6]": {"system": "DU-145", "test": "Growth inhibition of human DU145 cells after 72 hrs by CellTiter-Glo or CCK-8 assay", "format": "functional", "details": "DU-145, 72 h"}, "[7]": {"test": "Growth inhibition of human bladder cancer cells after 72 hrs by CellTiter-Glo or CCK-8 assay", "format": "functional", "details": "Bladder cancer cell"}, "[8]": {"system": "5637", "test": "Growth inhibition of human 5637 cells after 72 hrs by CellTiter-Glo or CCK-8 assay", "format": "functional", "details": "Homo sapiens, 5637, 72 h"}, "[9]": {"system": "769-P", "test": "Growth inhibition of human 769-P cells after 72 hrs by CellTiter-Glo or CCK-8 assay", "format": "functional"}, "[10]": {"test": "Growth inhibition of CHO cells after 72 hrs by CellTiter-Glo or CCK-8 assay", "format": "cell-based, Cricetulus griseus", "details": "chinese hamster"}, "[11]": {"system": "ACHN", "test": "Growth inhibition of human ACHN cells after 72 hrs by CellTiter-Glo or CCK-8 assay", "format": "functional"}, "[12]": {"test": "AUC (0 to t) in Sprague-Dawley rat at 1 mg/kg, iv up to 8 hrs", "format": "ADME, organism-based", "design": "time < 8 hr, dose 1 mg/kg, route intravenous", "details": "in vivo", "procedure,_shortened": "(§2)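 Sprague Dawley rats given a single i.v. dose of 1 mg/kg or an oral dose of 10 mg/kg. Plasma AUC(0-t), AUC(0-∞), MRT(0-t), T1/2, Tmax and Cmax were derived and reported as mean±SD.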"}, "[13]": {"test": "AUC (0 to infinity) in Sprague-Dawley rat at 10 mg/kg, po up to 24 hrs", "format": "ADME, organism-based", "design": "dose 10 mg/kg, time infinity, route oral", "details": "in vivo", "procedure,_shortened": "as §2"}, "[14]": {"test": "Mean residence time (0 to t) in Sprague-Dawley rat at 10 mg/kg, po", "format": "ADME, organism-based", "details": "in vivo", "procedure,_shortened": "as §2"}, "[15]": {"test": "Tmax in Sprague-Dawley rat at 1 mg/kg, iv", "format": "ADME, organism-based", "details": "in vivo", "procedure,_shortened": "as §2"}, "[16]": {"test": "Tmax in Sprague-Dawley rat at 10 mg/kg, po", "format": "ADME, organism-based", "details": "in vivo", "procedure,_shortened": "as §2"}, "[17]": {"test": "Cmax in Sprague-Dawley rat at 10 mg/kg, po up to 24 hrs", "format": "ADME, organism-based", "design": "dose 10 mg/kg, route oral", "details": "in vivo", "procedure,_shortened": "as §2"}},
  "data": [
    {"smiles": "C=CC(=O)Nc1cc(Nc2ncc(C(=O)Nc3cc(NC(=O)c4cc(OC)c(OC)c(OC)c4)ccc3C)c(NC)n2)ccc1C", "values": [
      {"measurement": "GI50 at 72 h", "setting": "[1]", "value": "> 10", "unit": "µM"},
      {"measurement": "GI50", "setting": "[2]", "value": 2.56, "unit": "µM"},
      {"measurement": "Activity", "setting": "[3]", "value": 6.5, "unit": "%"},
      {"measurement": "IC50", "setting": "[4]", "value": 0.265, "unit": "µM"},
      {"measurement": "GI50", "setting": "[5]", "value": 3.45, "unit": "µM"},
      {"measurement": "GI50", "setting": "[6]", "value": 7.89, "unit": "µM"},
      {"measurement": "GI50", "setting": "[7]", "value": 8.87, "unit": "µM"},
      {"measurement": "GI50", "setting": "[8]", "value": "> 10", "unit": "µM"},
      {"measurement": "GI50", "setting": "[9]", "value": "> 10", "unit": "µM"},
      {"measurement": "GI50 at 72 h", "setting": "[10]", "value": "> 10", "unit": "µM"},
      {"measurement": "GI50", "setting": "[11]", "value": 4.93, "unit": "µM"},
      {"measurement": "AUC(0-t) at 8 h", "setting": "[12]", "value": 1390, "unit": "ng·h/mL"},
      {"measurement": "AUC(0-inf)", "setting": "[13]", "value": 27.6, "unit": "ng·h/mL"},
      {"measurement": "MRT last", "setting": "[14]", "value": 166, "unit": "min"},
      {"measurement": "Tmax", "setting": "[15]", "value": 1.02, "unit": "min"},
      {"measurement": "Tmax", "setting": "[16]", "value": 11.4, "unit": "min"},
      {"measurement": "Cmax", "setting": "[17]", "value": 5.58, "unit": "ng/mL"}
    ]}
  ]
}
